The source of these data is PMC8857066 (Bioorganic & medicinal chemistry letters, 2022).

Test [1] has as its target T1, fluorescein-labeled WIL-FL LC dimer (WIL-FL*) (Homo sapiens, UniProt P01721, K101C). The conditions noted are these: previous study; cited from earlier work.
Test [2] has as its system unlabeled WIL-FL LC dimer. The experiment in a line: proteinase K sensitivity assay, single dose. It is filed as biochemical, human. The conditions noted are these: 10 μM stabilizer. The essentials: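 Unlabelled WIL-FL LC dimer (2.5 μM) was treated with test compound (10 μM) and proteinase K (50 nM) for 2 h at 37 °C. Remaining intact dimer was quantified by size-exclusion chromatography. Fold protection is the fraction of dimer remaining with compound, corrected for residual dimer in the vehicle (1% DMSO) control. Mean of ≥3 independent replicates ± 1 SD.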

In test [3] the target is T1, fluorescein-labeled WIL-FL LC dimer (WIL-FL*). The test is described as follows: protease-coupled fluorescence polarization. It is filed as biochemical. Background: Fluorescence polarisation rises when a labelled molecule tumbles more slowly, as on binding a larger partner.
Test [4] deals with fluorescein-labeled WIL-FL* T46L/F49Y LC dimer (Homo sapiens, UniProt P01721, K101C/T66L). The test is described as follows: protease-coupled fluorescence polarization. Type of test: biochemical. As to conditions: for increased potency compared to stabilizer 1 in the PCFP assays (up to): highest ratio across the two PCFP assays (WIL-FL* and WIL-FL* T46L/F49Y).
A further test deals with FL LC dimers. The conditions noted are these: cited from earlier work.

T1 sequence (P01721 20-117 K101C): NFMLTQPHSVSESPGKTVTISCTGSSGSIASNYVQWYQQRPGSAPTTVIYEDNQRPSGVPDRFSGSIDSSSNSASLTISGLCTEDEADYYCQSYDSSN
Chain of fluorescein-labeled WIL-FL* T46L/F49Y LC dimer (P01721 20-117 T66L/K101C): as the sequence (P01721 20-117 K101C) above, with T47L counted along it

As for `CCN(CC)c1ccc2c(C)c(CCOC(=O)NCc3ccccc3)c(=O)oc2c1` [2-(7-(diethylamino)-4-methyl-2-oxo-2H-chromen-3-yl)ethyl benzylcarbamate], the “improved potency compared to 1 in the PCFP assays” value in test [1] is “more than ten-fold”.

On to `CCN(CC)c1ccc2c(C)c(CCC(=O)NCCc3cccnc3)c(=O)oc2c1` [Compound 11], for which, in test [2], the “increase in fold protection for unlabeled WIL-FL compared to stabilizer 1” value came to 0.33. In addition, the “potency increase for WIL-FL* compared to stabilizer 1” value in test [3] (ratio of EC50 values) turned out to be 2.6 fold. The “potency increase for WIL-FL* T46L/F49Y compared to stabilizer 1” value in test [4] (ratio of EC50 values) is “two-fold”. `CCN(CC)c1ccc2c(C)c(CCNC(=O)CCc3ccccc3)c(=O)oc2c1` [Compound 16]: the “maximal fluorescence polarization compared to compound 1” value in test [3] (PCFP dose-response (Figure S3)) is “lower”. Take `CCN(CC)c1ccc2c(C)c(CCNC(=O)NCc3cccc(-c4c[nH]cn4)c3)c(=O)oc2c1` [Compound 21]: the “increased potency compared to stabilizer 1 in the PCFP assays (up to)” value in test [4] was “up to 56 fold”. Still for that read-out and setting: the value for `CCN(CC)c1ccc2c(C)c(CCNC(=O)NCc3ccc4ccccc4c3)c(=O)oc2c1` [Compound 23] was at most 150 fold.

`CN(C)c1ccc2nc3ccc(=[N+](C)C)cc-3sc2c1` [methylene blue]: the “stabilization of FL LC dimers” value in the test with FL LC dimers is “do not stabilize FL LC dimers”.

`O=C(O)c1cc(/N=N/c2ccc(S(=O)(=O)Nc3ccccn3)cc2)ccc1O` [sulfasalazine]: the “stabilization of FL LC dimers” value with FL LC dimers was “do not stabilize FL LC dimers”.
